In series [1] the test system is Rattus norvegicus. Put plainly: Tmax in Sprague-Dawley rat at 5 ug/kg, sc. In kind it is ADME, organism-based. To be noted: in vivo, 0.005 mg/kg.
Series [2] can be described thus: Half life in Sprague-Dawley rat at 5 ug/kg, sc. In kind it is ADME, organism-based. To be noted: in vivo, 0.005 mg/kg.
Series [3] in a line: Clearance in Crl:CD/SD IGS, CRJ rat at 3 mg/kg, iv by LC-MS/MS analysis. To be noted: in vivo. Format: ADME, organism-based. The method in brief: (§1)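 Female 5-week-old rats, two per dose group, given 3 mg/kg orally or intravenously. Oral blood samples at 15 and 30 min, 1, 2, 4 and 6 h; intravenous sample at 3 min. Plasma drug measured by LC-MS/MS (detection limit 0.3 ng/ml). Parameters derived by noncompartmental analysis; mean of n=2.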

Series [4] in a line: Intrinsic clearance in human liver microsomes assessed per mg protein at 1 uM after 30 mins in presence of NADPH by LC-MS/MS analysis. In kind it is ADME, microsome. To be noted: read-out: CLH.
Series [5] deals with Rattus norvegicus. Put plainly: In vivo agonist activity at PTHR1 in po dosed Crl:CD(SD) rat TPTX model assessed as increase in serum calcium levels administered as single dose measured after 24 hrs by o-cresolphthalein complexone method. In kind it is functional, organism-based. The method in brief: (§2)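 Female 6-week-old Crl:CD(SD) rats after surgical TPTX; those with serum Ca <8.0 mg/dl at day 5 were used, and dosing began day 6. Single oral dose of 6, 19 or 60 mg/kg, or vehicle (10% DMSO/10% Kolliphor EL in 10% HPCD/0.752% glycine buffer), n=5 per group. Jugular blood taken under isoflurane before dosing and at 0.5, 1, 2, 4, 6, 10 and 24 h. Serum Ca measured by o-CPC, Pi by xanthine oxidase.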

Series [6] can be described thus: Intrinsic clearance in human liver microsomes assessed per mg protein at 1 uM after 30 mins in absence of NADPH by LC-MS/MS analysis. Format: ADME, microsome. The conditions noted are these: microsomes, 0.5 h, 1 µM.
Series [7] can be described thus: Cmax in Crl:CD/SD IGS, CRJ rat at 3 mg/kg, po by LC-MS/MS analysis. In kind it is ADME, organism-based. Details: dose 3 mg/kg, route oral. The conditions noted are these: in vivo. The method in brief:
as §1

A short description of series [8]: Volume of distribution at steady state in Crl:CD/SD IGS, CRJ rat at 3 mg/kg, iv by LC-MS/MS analysis. Format: ADME, organism-based. The conditions noted are these: in vivo, read-out: Vdss. The method in brief:
as §1

Series [9] concerns the target T1, Parathyroid hormone/parathyroid hormone-related peptide receptor (Homo sapiens) (UniProt Q03431).
T1 sequence (whole entry): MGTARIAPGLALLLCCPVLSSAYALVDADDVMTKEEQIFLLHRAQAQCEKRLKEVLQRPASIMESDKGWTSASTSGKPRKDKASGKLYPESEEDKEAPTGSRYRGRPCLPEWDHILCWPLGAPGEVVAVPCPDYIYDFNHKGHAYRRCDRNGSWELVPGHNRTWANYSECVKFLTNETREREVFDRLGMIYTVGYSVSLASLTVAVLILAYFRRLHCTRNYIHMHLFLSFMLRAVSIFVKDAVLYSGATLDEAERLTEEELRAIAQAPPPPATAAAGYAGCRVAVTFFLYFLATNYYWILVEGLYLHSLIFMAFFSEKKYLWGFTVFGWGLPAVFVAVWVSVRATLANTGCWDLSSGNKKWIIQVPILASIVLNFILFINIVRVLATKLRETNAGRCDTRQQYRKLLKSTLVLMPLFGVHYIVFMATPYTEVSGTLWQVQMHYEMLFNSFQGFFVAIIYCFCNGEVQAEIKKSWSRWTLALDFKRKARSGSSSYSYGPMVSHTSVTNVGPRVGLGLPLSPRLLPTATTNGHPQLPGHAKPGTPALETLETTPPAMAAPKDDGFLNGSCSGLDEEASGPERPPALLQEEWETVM
Put plainly: (§3) Agonist activity at human PTHR1 expressed in HKRKB7 cells assessed as accumulation of intracellular cAMP after 20 mins by enzyme immunoassay. In kind it is functional, cell-based. The method in brief: (§4)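 HKRK-B7 cells (LLC-PK1 stably expressing hPTHR1), 1.0 x 10^3 per well, seeded overnight, then exposed to serially diluted compound in McCoy's 5A with 2 mg/ml BSA, 1 mmol/l IBMX and 2 mmol/l HEPES for 20 min at 37°C. Cells washed, frozen, lysed in 50 mmol/l HCl, cAMP read by EIA.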

In series [10] the target is T2, Parathyroid hormone/parathyroid hormone-related peptide receptor (Homo sapiens, UniProt Q03431).
T2 sequence (Q03431 whole entry): T1 sequence (whole entry)
The series is described as §3. In kind it is functional, cell-based. The method in brief: as §4

The nature of series [11]: Clearance in Crl:CD/SD IGS, CRJ rat at 3 mg/kg, po by LC-MS/MS analysis. Format: ADME, organism-based. The conditions noted are these: in vivo. The method in brief: as §1
Series [12] in a line: Half life in Crl:CD/SD IGS, CRJ rat at 3 mg/kg, po by LC-MS/MS analysis. Format: ADME, organism-based. The conditions noted are these: in vivo. The method in brief: as §1
Another series has as its system LLC-PK1. In words: Induction of cAMP production in porcine LLC-PK1 cells after 20 mins by enzyme immunoassay. Format: functional, cell-based. The conditions noted are these: Sus scrofa. The method in brief:
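Counter-screen on parent LLC-PK1 cells lacking hPTHR1. Conditions match the HKRK-B7 assay: 20 min at 37°C in IBMX-containing assay medium, then cAMP read by EIA.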

The target in series [13] is T2, Parathyroid hormone/parathyroid hormone-related peptide receptor. Put plainly: Displacement of 125I-PTH (1 to 15 residues) from human PTHR1 expressed in African green monkey COS7 cell membranes at 300 uM after 90 mins by gamma counting analysis.
Series [14] in a line: Oral bioavailability in Crl:CD/SD IGS, CRJ rat at 3 mg/kg by LC-MS/MS analysis. Format: ADME, organism-based. The conditions noted are these: in vivo. The method in brief: as §1
Series [15] can be described thus: AUC (infinity) in Crl:CD/SD IGS, CRJ rat at 3 mg/kg, iv by LC-MS/MS analysis. Format: ADME, organism-based. On the set-up: dose 3 mg/kg, route intravenous, time infinity. The conditions noted are these: in vivo. The method in brief: as §1
Series [16] in a line: Half life in Crl:CD/SD IGS, CRJ rat at 3 mg/kg, iv by LC-MS/MS analysis. In kind it is ADME, organism-based. To be noted: in vivo. The method in brief: as §1
Series [17] is described as follows: Solubility of the compound in PBS at pH 6.5 at 1 mM by HPLC-UV analysis. In kind it is physicochemical. The conditions noted are these: PBS, pH 6.5. The method in brief:
(§5)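 A 1 mM DMSO stock (50 µL) was freeze-dried, then the residue taken up in 50 mM PBS pH 6.5 or FaSSIF pH 6.5. Sonicated 10 min, shaken 2 h, centrifuged, filtered. Filtrate concentration determined by HPLC-UV against each compound's calibration curve.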

The nature of series [18]: AUC (infinity) in Crl:CD/SD IGS, CRJ rat at 3 mg/kg, po by LC-MS/MS analysis. Format: ADME, organism-based. On the set-up: dose 3 mg/kg, time infinity, route oral. The conditions noted are these: in vivo. The method in brief:
as §1

Series [19] relates to Rattus norvegicus. Put plainly: In vivo agonist activity at PTHR1 in po dosed Crl:CD(SD) rat TPTX model assessed as decrease in serum phosphorus levels administered as single dose measured after 24 hrs by xanthine oxidase method. In kind it is functional, organism-based. The method in brief:
as §2

A short description of series [20]: Solubility of the compound in FaSSIF at 1 mM by HPLC-UV analysis. Format: physicochemical. The conditions noted are these: FaSSIF. The method in brief:
as §5

Series [21] deals with T1, Parathyroid hormone/parathyroid hormone-related peptide receptor (Homo sapiens). In words: Displacement of 125I-PTH (1 to 15 residues) from human PTHR1 expressed in African green monkey COS7 cell membranes after 90 mins by gamma counting analysis. The method in brief:
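Competition binding on membranes from COS-7 cells expressing human PTHR1. Incubated 90 min at room temperature, vacuum-filtered and washed, filter radioactivity gamma-counted. Nonspecific binding defined with excess (1x10^4 M as printed) unlabeled PTH(1-34).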

Series [22] can be described thus: Tmax in Crl:CD/SD IGS, CRJ rat at 3 mg/kg, po by LC-MS/MS analysis. In kind it is ADME, organism-based. To be noted: in vivo. The method in brief: as §1
The target in another series is hERG (KCNH2) (Homo sapiens, UniProt Q12809). Put plainly: Inhibition of human ERG at a holding potential of -80 mV at 10 uM by automated patch clamp electrophysiology method.
Series [23] concerns the target T1, Parathyroid hormone/parathyroid hormone-related peptide receptor (Homo sapiens). In words: Ratio of IC50 for displacement of 125I-PTH (1 to 15 residues) from human PTHR1 expressed in African green monkey COS7 cell membranes to EC50 for agonist activity at human PTHR1 expressed in HKRKB7 cells assessed as accumulation of intracellular cAMP. In kind it is functional.

Molecules are shown by their SMILES. Converted amounts (≈) assume the structure as drawn. The source made the active and inactive calls. No cut-off for these calls is given here.

Sequence of hERG (KCNH2) (Q12809 whole entry, the tested form may be a part): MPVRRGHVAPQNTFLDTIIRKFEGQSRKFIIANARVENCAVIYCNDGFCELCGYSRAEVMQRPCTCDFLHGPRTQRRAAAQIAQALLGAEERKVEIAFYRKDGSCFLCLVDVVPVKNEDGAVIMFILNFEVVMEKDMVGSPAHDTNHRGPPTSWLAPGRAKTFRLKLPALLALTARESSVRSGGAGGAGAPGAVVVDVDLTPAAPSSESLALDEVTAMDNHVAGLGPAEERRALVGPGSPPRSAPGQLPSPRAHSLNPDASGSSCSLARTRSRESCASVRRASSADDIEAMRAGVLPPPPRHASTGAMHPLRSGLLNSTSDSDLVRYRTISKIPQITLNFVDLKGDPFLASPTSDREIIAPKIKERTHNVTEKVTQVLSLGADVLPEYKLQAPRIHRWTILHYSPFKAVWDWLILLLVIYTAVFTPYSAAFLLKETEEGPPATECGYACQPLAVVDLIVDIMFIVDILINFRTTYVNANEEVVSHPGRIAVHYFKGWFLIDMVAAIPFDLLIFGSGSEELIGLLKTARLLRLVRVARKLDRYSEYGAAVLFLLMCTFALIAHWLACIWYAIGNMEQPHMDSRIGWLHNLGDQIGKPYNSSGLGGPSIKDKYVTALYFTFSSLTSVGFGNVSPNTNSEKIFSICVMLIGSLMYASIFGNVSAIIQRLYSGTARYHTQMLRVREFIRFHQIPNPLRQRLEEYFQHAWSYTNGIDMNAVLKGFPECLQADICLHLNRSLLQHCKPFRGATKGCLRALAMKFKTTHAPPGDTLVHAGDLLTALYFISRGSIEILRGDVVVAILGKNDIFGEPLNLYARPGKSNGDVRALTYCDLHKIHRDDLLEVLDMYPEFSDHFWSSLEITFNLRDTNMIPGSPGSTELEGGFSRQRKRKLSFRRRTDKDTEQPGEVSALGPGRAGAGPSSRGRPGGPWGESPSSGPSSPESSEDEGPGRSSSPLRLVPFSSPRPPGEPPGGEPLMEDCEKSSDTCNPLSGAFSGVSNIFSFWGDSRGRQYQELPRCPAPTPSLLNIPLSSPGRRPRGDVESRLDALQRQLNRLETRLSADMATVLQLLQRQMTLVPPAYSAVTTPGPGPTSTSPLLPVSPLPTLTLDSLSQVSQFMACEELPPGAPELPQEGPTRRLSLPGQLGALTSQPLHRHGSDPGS

Regarding `CC[C@H](C)[C@H](NC(=O)[C@H](CCC(=O)O)NC(=O)[C@H](CO)NC(=O)[C@@H](NC(=O)[C@@H](N)CO)C(C)C)C(=O)N[C@@H](CCC(N)=O)C(=O)N[C@@H](CC(C)C)C(=O)N[C@@H](CCSC)C(=O)N[C@@H](Cc1cnc[nH]1)C(=O)N[C@@H](CC(N)=O)C(=O)N[C@@H](CC(C)C)C(=O)NCC(=O)N[C@@H](CCCCN)C(=O)N[C@@H](Cc1cnc[nH]1)C(=O)N[C@@H](CC(C)C)C(=O)N[C@@H](CC(N)=O)C(=O)N[C@@H](CO)C(=O)N[C@@H](CCSC)C(=O)N[C@@H](CCC(=O)O)C(=O)N[C@@H](CCCN=C(N)N)C(=O)N[C@H](C(=O)N[C@@H](CCC(=O)O)C(=O)N[C@@H](Cc1c[nH]c2ccccc12)C(=O)N[C@@H](CC(C)C)C(=O)N[C@@H](CCCN=C(N)N)C(=O)N[C@@H](CCCCN)C(=O)N[C@@H](CCCCN)C(=O)N[C@@H](CC(C)C)C(=O)N[C@@H](CCC(N)=O)C(=O)N[C@@H](CC(=O)O)C(=O)N[C@H](C(=O)N[C@@H](Cc1cnc[nH]1)C(=O)N[C@@H](CC(N)=O)C(=O)N[C@@H](Cc1ccccc1)C(=O)O)C(C)C)C(C)C` [TERIPARATIDE], the Tmax with Rattus norvegicus [1] came to 0.25 h. Also, the half-life in series [2] is 0.5 h.
For the molecule `Cc1cc(N(C)C(N)=O)cc(C)c1CCS(=O)(=O)N1CCC2(CC1)N=C([C@H]1CC[C@H](C)CC1)NC2=O`, the clearance in series [3] was 10.4 mL/min/kg. Also, the microsomal CLint at 1 µM in series [4] stood at 45 µL/min/mg. Moreover, the Activity result in the series on Rattus norvegicus [5] and in the series on Rattus norvegicus [19] was “Dose-dependent effect” throughout. For the same molecule, the CLint in series [6] is 0.14 µL/min/mg. This molecule also displayed a peak concentration (Cmax) in [7] of 1360 ng/mL. Moreover, the Vd in series [8] worked out at 0.395 L/kg. Also, the concentration for an effect of 20% (EC20) in series [9] was 3 µM. In [10], the EC50 amounted to 12 µM. The same molecule gave a CL/F in series [11] of 19 mL/min/kg. Moreover, the half-life in series [12] is 1 h; in [16] it was 1.1 h. Moreover, the outcome with LLC-PK1 was inactive. Further, the IC50 in series [13] came out at 93.7 µM. This molecule yielded a bioavailability in [14] of 55%. The values for the AUC(0-inf) in [15] and in series [18] were 4820 ng·h/mL and 2650 ng·h/mL, respectively. The solubility at 1000 µM in [17] came out at 99 µg/mL (≈ 191 µM); in [20], 250 µg/mL (≈ 483 µM). The molecule also yielded an inhibition in series [21] of 75%. Also, in [22], the Tmax was found to be 1 h. Moreover, at hERG (KCNH2), the inhibition at 10 µM worked out at 10%. Moreover, the Ratio IC50/EC50 in series [23] turned out to be 8.

Source of the values: ChEMBL document CHEMBL4190402, “Development of a Novel Human Parathyroid Hormone Receptor 1 (hPTHR1) Agonist (CH5447240), a Potent and Orally Available Small Molecule for Treatment of Hypoparathyroidism” (J Med Chem, 2018).
